Reference: PMC3204583 (Journal of medicinal chemistry, 2010)

Key:
[1] = test system: poly-ubiquitinated proteins in HeLa cervical cancer cells; assay: Immunoblot analysis of poly-ubiquitinated proteins in HeLa cells; format: cell-based, human; details: eight hours treatment
Summary of the method: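 HeLa cells were grown in DMEM with 10% FBS, penicillin and streptomycin at 5% CO2, then treated for 8 h with or without test compound at several concentrations. Bortezomib served as the positive control. Poly-ubiquitinated proteins were detected by immunoblot, with β-actin as the loading control.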

HeLa cells = assay: Washout experiment, residual cell viability; format: cell-based, human; details: HeLa cells briefly treated
Summary of the method: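 HeLa cells grown in DMEM with 10% FBS, penicillin/streptomycin, 5% CO2. Cells were briefly exposed to the test compound or bortezomib (reversible-inhibitor reference), then washed out; non-washout cultures served as comparison. Viability was read by XTT: seeded at 1,000 cells/well, 4 h with XTT labeling mixture, absorbance at 450 nm. Run in triplicate, mean ± SE.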

[2] = test system: SiHa cervical cancer cells (HPV16+); assay: XTT cell viability assay, SiHa; format: cell-based, human; details: 48 hours
[3] = test system: chymotrypsin-like (CT-like) activity of proteasomes isolated from LCLs; assay: Proteasome chymotrypsin-like activity, fluorogenic substrate Suc-LLVY-AMC; format: biochemical; details: 10 µM compound
Summary of the method: (§1)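 Proteasomes came from lymphoblastoid cells lysed by glass-bead vortexing in Tris pH 7.5, MgCl2, DTT, ATP and sucrose buffer. They were semipurified by centrifugation and 100,000g ultracentrifugation. Preparations were pretreated with test compound for 30 min at 37°C, then assayed 45 min at 37°C with Suc-LLVY-AMC (CT-like), Boc-LRR-AMC (T-like) or Ac-YVAD-AMC (PGPH/caspase-like). Reactions were SDS-quenched and read at ex 380/em 440 nm. Results are % inhibition versus untreated; IC50 is the mean of three determinations.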

[4] = test system: peptidylglutamyl peptide hydrolyzing-like (PGPH-like) activity of proteasomes isolated from LCLs; assay: Proteasome PGPH-like activity, fluorogenic substrate Ac-YVAD-AMC; format: biochemical; details: for inhibition of PGPH-like activity of 20S proteasome: 10 µM compound; for IC50: read-out: Isolated enzyme IC50(µM) PGPH-like, proteasomes isolated from LCLs, average of three independent determinations
Summary of the method: as §1

Calpain = assay: Residual Calpain activity in HeLa cells; format: cell-based, human; details: concentrations up to 50 µM
Cathepsin D = Cathepsin D (Homo sapiens, UniProt P07339); assay: Residual Cathepsin D activity in HeLa cells; format: cell-based; details: concentrations up to 50 µM
[5] = test system: HeLa cervical cancer cells; assay: Combination with Bortezomib, XTT viability, isobologram / combination index; format: cell-based, human
[6] = test system: HeLa cervical cancer cells; assay: Cellular morphology by phase contrast microscopy; format: cell-based, human; details: combination of Bortezomib (5nM)+compound 2 (1 µM), 48 hours
[7] = test system: trypsin-like (T-like) activity of proteasomes isolated from LCLs; assay: Proteasome trypsin-like activity, fluorogenic substrate Boc-LRR-AMC; format: biochemical; details: 10 µM compound
Summary of the method: as §1

[8] = test system: primary human Keratinocytes; assay: XTT cell viability assay, primary Keratinocytes; format: cell-based; details: 48 hours
[9] = test system: Ub-FL reporter in HeLa cervical cancer cells; assay: Ubiquitin-Firefly luciferase; format: cell-based, human; details: combination of Bortezomib (5nM) and compound 2 (1µM)
Summary of the method: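 HeLa cells were transfected with either the Ub-FL reporter (four ubiquitin G76V copies fused N-terminal to firefly luciferase) or the CMV-FL control. They were replated 24 h later at 1×10^4 cells/well and left 18 h to attach. Cells then received bortezomib 5 nM, test compound 1 µM, or both for 6 h. Lysate luciferase was read as RLU, given as % of control, from three independent experiments with SE.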

[10] = test system: ME180 cervical cancer cells (HPV58+); assay: XTT cell viability assay, ME180; format: cell-based, human; details: 48 hours

Chain of Cathepsin D (P07339 65-412): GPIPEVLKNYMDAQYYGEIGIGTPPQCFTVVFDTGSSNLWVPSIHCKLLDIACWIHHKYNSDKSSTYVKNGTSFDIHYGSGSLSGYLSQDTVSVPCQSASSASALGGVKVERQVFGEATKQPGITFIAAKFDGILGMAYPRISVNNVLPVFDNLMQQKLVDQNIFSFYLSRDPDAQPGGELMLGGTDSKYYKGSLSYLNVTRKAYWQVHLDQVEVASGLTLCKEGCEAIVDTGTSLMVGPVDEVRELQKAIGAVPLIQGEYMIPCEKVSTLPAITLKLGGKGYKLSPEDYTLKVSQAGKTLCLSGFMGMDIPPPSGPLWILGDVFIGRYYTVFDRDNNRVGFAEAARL

IC50 [4]	SMILES	levels of poly-ubiquitinated proteins [1]	cell viability after washout compared to non-washout cultures (HeLa cells)	inhibition of chymotrypsin-like (CT-like) activity of 20S proteasome [3]	inhibition of PGPH-like activity of 20S proteasome [4]	inhibition of trypsin-like (T-like) activity of 20S proteasome [7]	other results
	O=C(O)CC[C@H](NC(=O)N1C/C(=C\c2ccc(Cl)c(Cl)c2)C(=O)/C(=C/c2ccc(Cl)c(Cl)c2)C1)C(=O)O [Compound 5]	no changes					
	O=C1/C(=C/c2ccc(Cl)c(Cl)c2)CN(C(=O)N[C@@H](Cc2ccccc2)C(=O)O)C/C1=C\c1ccc(Cl)c(Cl)c1 [Compound 2]		partial recovery in cell viability	nearly fully abrogated	nearly fully abrogated	nearly fully abrogated	effect on viability of SiHa [2]: dose-dependent drop; inhibitory capacity toward Calpain activity (Calpain): no inhibitory capacity; inhibitory capacity toward Cathepsin D activity (Cathepsin D): no inhibitory capacity; Combination Index (CI) ([5]; Bortezomib 3.95 nmol/L / compound 2 2.5 mM/L): 0.6; Combination Index (CI) ([5]; Bortezomib 6.125 nmol/L / compound 2 1.64 mM/L): 0.6; Combination Index (CI) ([5]; Bortezomib 7.5 nmol/L / compound 2 1.06 mM/L): 0.59; interaction of the combination with Bortezomib by isobologram analysis ([5]; checker board dilution series, XTT): highly synergistic; morphological changes compared to single treatment alone [6]: greater apoptotis-associated morphological changes; effect on viability of primary human Keratinocytes [8]: minimal effects; stabilization of the Ub-FL degron compared to single agents alone [9]: significantly enhance the stabilization; effect on viability of ME180 [10]: dose-dependent drop
	CC(C)C[C@H](NC(=O)[C@H](Cc1ccccc1)NC(=O)c1cnccn1)B(O)O [Bortezomib, reference compound]	increase	partial recovery in cell viability				
> 10 µM	CC(C)C[C@H](NC(=O)N1C/C(=C\c2ccc(Cl)c(Cl)c2)C(=O)/C(=C/c2ccc(Cl)c(Cl)c2)C1)C(=O)O [Compound 4]			partial inhibition	partial inhibition	partial inhibition	
> 10 µM	O=C1/C(=C/c2ccc(Cl)c(Cl)c2)CN(C(=O)N[C@@H](Cc2ccc(O)cc2)C(=O)O)C/C1=C\c1ccc(Cl)c(Cl)c1 [Compound 3]			partial inhibition	partial inhibition	partial inhibition	
